Test [1] concerns LO2 cells. Put plainly: CCK-8 cytotoxicity assay, LO2. Type of test: cell-based. The settings on record: Homo sapiens, L02, 72 h, read-out: IC50 LO2. Summed up: (§1)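 Cells seeded at 2500–3000 per well and held at 37 °C for 24 h, then exposed in triplicate to a range of test compound concentrations for 72 h, with 0.1% DMSO as control. CCK-8 added and incubated 2 h at 37 °C, then absorbance read at 450 nm. IC50 calculated and given as mean ± SD from three independent experiments.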

Test [2] concerns K562/ADR cells. Put plainly: CCK-8 antiproliferative assay, K562/ADR. The conditions noted are these: Homo sapiens, 72 h, read-out: IC50 K562/ADR. Type of test: cell-based. Summed up: as §1
(Tetrazolium assays rely on reduction of a dye to a coloured formazan, in cell work by metabolically active cells.)

In test [3] the test system is K562 cells. Put plainly: CCK-8 antiproliferative assay, K562. It is filed as cell-based. The conditions noted are these: Homo sapiens, K562, 72 h, read-out: IC50 K562. The method, boiled down:
as §1

Test [4] concerns K562 cells. Put plainly: Intracellular NO, DAF-FM DA, K562. The settings on record: 10c 1, 10, 100 μM, 3 and 7 100 μM, 3 h. Type of test: cell-based, human. The method, boiled down: (§2)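 Cells exposed to 0.1% DMSO or test compound at 37 °C for 3 h. Harvested, PBS-washed, and loaded with DAF-FM DA (50 μmol L−1) in incubation buffer at 37 °C for 30 min. Washed again, then NO fluorescence read by fluorescence microscopy and microplate reader. Three independent experiments, mean ± SD; Student's t-test against control.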

Test [5] concerns K562/ADR cells. Put plainly: Intracellular NO, DAF-FM DA, K562/ADR. It is filed as cell-based, human. The conditions noted are these: 10c 1, 10, 100 μM, 3 and 7 100 μM, 3 h. Summed up: as §2
The test system of test [6] is K562 cells. Put plainly: Western blot analysis, K562. Type of test: cell-based, human. The conditions noted are these: 10c 1, 5, 10 μM, 3 10 μM, 24 h.
Test [7] has as its system K562/ADR cells. Put plainly: Western blot analysis, K562/ADR. It is filed as cell-based, human. The conditions noted are these: 10c 1, 5, 10 μM, 3 10 μM, 24 h. (In general: A western blot detects proteins with antibodies after separation by electrophoresis.)
For test [8], the system named is HT-29 cells. The conditions noted are these: read-out: IC50 in HT-29 cells; cited from earlier work.

`COc1cccc2c1C(=O)c1c(O)c3c(c(O)c1C2=O)C[C@@](O)(C(=O)CO)C[C@@H]3O[C@H]1C[C@H](N)[C@H](O)[C@H](C)O1` [ADR, adriamycin]: the values for the IC50 in test [1], in test [2] and in test [3] were 2.74 ± 0.123 µM, 9.16 ± 0.658 µM and 0.672 ± 0.056 µM, respectively.

In the case of `COC(=O)C[C@](O)(CCCC(C)(C)O)C(=O)O[C@@H]1C(OC)=C[C@]23CCCN2CCc2cc4c(cc2[C@H]13)OCO4` [HHT, homoharringtonine], the IC50 is 0.915 ± 0.149 µM in test [1], 3.26 ± 0.082 µM in test [2] and 0.367 ± 0.011 µM in test [3].

As to `O=[N+]([O-])O[C@@H]1CO[C@H]2[C@@H]1OC[C@@H]2O` [compound 7, isosorbide 5-mononitrate], the “generation of intracellular NO” value in test [4] and in test [5] was “increased the intracellular NO levels” in each case. Besides, the IC50 in test [1], in test [2] and in test [3] was more than 200 µM throughout.

As to `Oc1ccc(-c2cc(=S)ss2)cc1` [compound 4, 5-(4-hydroxyphenyl)-3H-1,2-dithiole-3-thione], the IC50 in test [1], in test [2] and in test [3] was more than 200 µM in each case.

Consider `C[C@H]1[C@H](OC(=O)CCC(=O)O)O[C@@H]2O[C@@]3(C)CC[C@H]4[C@H](C)CC[C@@H]1[C@@]24OO3` [compound 3, artesunate], for which the AKT phosphorylation entry in test [6] and in test [7] was “clearly reduced the levels of AKT phosphorylation” throughout. Further, the “AMPK and JNK phosphorylation” value in test [6] is “up-regulated the levels of AMPK and JNK phosphorylation”; in test [7] it was “up-regulated the levels of AMPK and JNK phosphorylation”. For the same compound, the “generation of intracellular NO” value in test [4] and in test [5] was “increased the intracellular NO levels” each time. The IC50 was found to be 19.9 ± 0.331 µM in test [1], 36.4 ± 2.9 µM in test [2] and 10.2 ± 0.135 µM in test [3].

Consider `C[C@H]1[C@@H](O)O[C@@H]2O[C@@]3(C)CC[C@H]4[C@H](C)CC[C@@H]1[C@@]24OO3` [compound 2, dihydroartemisinin], for which the IC50 in test [1] was determined as 19.9 ± 1.66 µM; in test [2], 28.1 ± 1.09 µM; in test [3], 8.67 ± 0.277 µM.

As for `C[C@@H]1CC[C@H]2[C@@H](C)C(=O)O[C@@H]3O[C@@]4(C)CC[C@@H]1[C@]32OO4` [compound 1, Artemisinin], the figures for the IC50 in test [1], in test [2] and in test [3] were 83.3 ± 1.99 µM, more than 200 µM and 11.1 ± 0.832 µM, respectively.

Consider `O=C(CCCO[N+](=O)[O-])Oc1ccccc1C(=O)Oc1ccc(-c2cc(=S)ss2)cc1` [NOSH-1], for which the IC50 in test [8] is 0.048 µM.

The values are drawn from article PMC9047252 (RSC Advances, 2020).
